Assay [1] has as its target Mu-type opioid receptor (Rattus norvegicus) (UniProt P33535). Briefly: Inhibition of MOPr desensitization in wistar rat LC neuron cells assessed as reduction in the Met-Enk induced desensitization at 30 uM incubated for 15 mins before in the presence of SP600125. It counts as functional, cell-based.
Target sequence in this assay (P33535 whole entry): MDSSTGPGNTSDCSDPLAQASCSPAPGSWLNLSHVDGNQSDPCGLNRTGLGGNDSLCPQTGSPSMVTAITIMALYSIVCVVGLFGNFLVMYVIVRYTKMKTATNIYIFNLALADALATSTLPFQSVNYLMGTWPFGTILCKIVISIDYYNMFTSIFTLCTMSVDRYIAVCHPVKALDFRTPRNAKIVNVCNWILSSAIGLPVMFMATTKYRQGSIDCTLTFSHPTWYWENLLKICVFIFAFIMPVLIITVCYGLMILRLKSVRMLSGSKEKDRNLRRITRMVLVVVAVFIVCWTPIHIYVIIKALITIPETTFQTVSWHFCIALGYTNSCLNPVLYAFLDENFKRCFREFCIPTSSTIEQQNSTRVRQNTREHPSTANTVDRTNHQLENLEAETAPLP
The species entered for assay [2] is Homo sapiens. Briefly: Inhibition of human AMPK assessed as remaining activity at 1 uM in presence of 32ATP relative to control. An outline of the steps:
(§1)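 Express screen of 52 purified human kinases run as a radioactive filter-binding assay with 32ATP, at 1 μM inhibitor. ATP was at or below each kinase's calculated Km. Activity is given as percent of the activity without inhibitor. Run in duplicate; mean with S.D.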

Assay [3] deals with Casein kinase I isoform delta (Homo sapiens) (UniProt P48730). Kind of assay: Inhibition of human CK1delta assessed as remaining activity at 1 uM in presence of 32ATP relative to control. An outline of the steps:
as §1

In assay [4] the target is Serine/threonine-protein kinase STK11 (Homo sapiens) (UniProt Q15831). Kind of assay: Inhibition of human LKB1 assessed as remaining activity at 1 uM in presence of 32ATP relative to control. An outline of the steps: (§2)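 Express panel of 52 purified human kinases run in vitro. Kinase activity was measured directly by a radioactive filter-binding assay with ³²ATP, at ATP levels at or below each kinase's calculated Km for ATP. The compound was tested at 1 μM. Each assay was run in duplicate, and activity is given as the mean percentage (with S.D.) of activity without inhibitor.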

Assay [5] addresses SRSF protein kinase 1 (Homo sapiens) (UniProt Q96SB4). Kind of assay: Inhibition of human SRPK1 assessed as remaining activity at 1 uM in presence of 32ATP relative to control. The essentials:
as §2

Assay [6] addresses Receptor-interacting serine/threonine-protein kinase 2 (Homo sapiens) (UniProt O43353). Briefly: Inhibition of human RIPK2 assessed as remaining activity at 1 uM in presence of 32ATP relative to control. An outline of the steps: as §2
Assay [7] addresses Mitogen-activated protein kinase 8 (Homo sapiens) (UniProt P45983). Kind of assay: Inhibition of human JNK1 assessed as remaining activity at 1 uM in presence of 32ATP relative to control. The essentials: as §2
Assay [8] deals with Serine/threonine-protein kinase Nek6 (Homo sapiens) (UniProt Q9HC98). Kind of assay: Inhibition of human NEK6 assessed as remaining activity at 1 uM in presence of 32ATP relative to control. The essentials:
as §2

Assay [9] deals with Protein kinase C alpha type (Homo sapiens) (UniProt P17252). Briefly: Inhibition of human PKCalpha assessed as remaining activity at 1 uM in presence of 32ATP relative to control. An outline of the steps: as §2
For assay [10], the target named is Serine/threonine-protein kinase N2 (Homo sapiens) (UniProt Q16513). Briefly: Inhibition of human PRK2 at 1 uM in presence of 32ATP relative to control. The essentials:
as §2

The target in assay [11] is G protein-coupled receptor kinase 3 (Homo sapiens, UniProt P35626). Briefly: Inhibition of human GRK3 in the presence of ATP.
Assay [12] has as its target G protein-coupled receptor kinase 5 (Bos taurus) (UniProt P43249). Briefly: Inhibition of C-terminal truncations tagged bovine GRK5 at 125 uM in the presence of ATP.
Assay [13] deals with Beta-2 adrenergic receptor (Bos taurus) (UniProt Q28044). Briefly: Inhibition of bovine beta2-adrenoceptor desensitization in HEK293 cell. As to conditions: dose 3-30 µM. It counts as cell-based.
Assay [14] deals with Beta-adrenergic receptor kinase 1 (Homo sapiens) (UniProt P25098). Kind of assay: Inhibition of human GRK2 at 1 uM relative to control.
Assay [15] concerns the target Ribosomal protein S6 kinase alpha-5 (Homo sapiens) (UniProt O75582). Kind of assay: Inhibition of human MSK1 at 1 uM in presence of 32ATP relative to control. An outline of the steps:
as §2

Assay [16] deals with Mu-type opioid receptor (Rattus norvegicus) (UniProt P33535). Kind of assay: Inhibition of MOPr desensitization (unknown origin) assessed as DAMGO induced loss of functional receptor at 30 uM incubated for 15 mins relative to control.
Target sequence in this assay (P33535 whole entry, looked up): as the sequence (P33535 whole entry) above

Among the data in ChEMBL document CHEMBL5705902, “Role of G Protein-Coupled Receptor Kinases 2 and 3 in μ-Opioid Receptor Desensitization and Internalization” (Mol Pharmacol, 2015) are inhibition, Activity and IC50 values, retold here.

Structures are written as SMILES. The source made the active and inactive calls. No cut-off for these calls is given here. Where only a bound is given, the exact number is not on record here.

Sequence of Casein kinase I isoform delta (Homo sapiens) (P48730 whole entry, looked up, canonical isoform): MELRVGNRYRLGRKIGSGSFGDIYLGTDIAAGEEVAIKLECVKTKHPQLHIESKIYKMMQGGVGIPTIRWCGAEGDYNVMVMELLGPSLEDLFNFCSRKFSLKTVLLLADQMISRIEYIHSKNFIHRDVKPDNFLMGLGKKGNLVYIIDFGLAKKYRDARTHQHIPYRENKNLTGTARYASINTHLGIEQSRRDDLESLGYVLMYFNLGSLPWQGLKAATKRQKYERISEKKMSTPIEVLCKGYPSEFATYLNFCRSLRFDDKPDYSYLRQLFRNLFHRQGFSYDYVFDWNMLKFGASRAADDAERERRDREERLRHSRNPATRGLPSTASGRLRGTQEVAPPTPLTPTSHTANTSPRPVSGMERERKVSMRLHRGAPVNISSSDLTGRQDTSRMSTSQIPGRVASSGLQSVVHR
Sequence of Beta-2 adrenergic receptor (Bos taurus) (Q28044 whole entry, looked up): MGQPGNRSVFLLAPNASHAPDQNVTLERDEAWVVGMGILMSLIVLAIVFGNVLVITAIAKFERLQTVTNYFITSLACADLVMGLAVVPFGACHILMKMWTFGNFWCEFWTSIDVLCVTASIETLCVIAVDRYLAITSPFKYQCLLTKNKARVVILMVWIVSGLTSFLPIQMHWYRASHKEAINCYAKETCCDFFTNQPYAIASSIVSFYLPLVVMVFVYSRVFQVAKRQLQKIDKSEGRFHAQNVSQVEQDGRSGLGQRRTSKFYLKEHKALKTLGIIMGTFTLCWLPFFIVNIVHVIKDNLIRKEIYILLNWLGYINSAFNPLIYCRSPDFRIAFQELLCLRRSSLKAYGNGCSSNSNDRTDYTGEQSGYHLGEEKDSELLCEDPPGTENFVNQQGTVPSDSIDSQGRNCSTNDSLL
Sequence of Receptor-interacting serine/threonine-protein kinase 2 (Homo sapiens) (O43353 whole entry): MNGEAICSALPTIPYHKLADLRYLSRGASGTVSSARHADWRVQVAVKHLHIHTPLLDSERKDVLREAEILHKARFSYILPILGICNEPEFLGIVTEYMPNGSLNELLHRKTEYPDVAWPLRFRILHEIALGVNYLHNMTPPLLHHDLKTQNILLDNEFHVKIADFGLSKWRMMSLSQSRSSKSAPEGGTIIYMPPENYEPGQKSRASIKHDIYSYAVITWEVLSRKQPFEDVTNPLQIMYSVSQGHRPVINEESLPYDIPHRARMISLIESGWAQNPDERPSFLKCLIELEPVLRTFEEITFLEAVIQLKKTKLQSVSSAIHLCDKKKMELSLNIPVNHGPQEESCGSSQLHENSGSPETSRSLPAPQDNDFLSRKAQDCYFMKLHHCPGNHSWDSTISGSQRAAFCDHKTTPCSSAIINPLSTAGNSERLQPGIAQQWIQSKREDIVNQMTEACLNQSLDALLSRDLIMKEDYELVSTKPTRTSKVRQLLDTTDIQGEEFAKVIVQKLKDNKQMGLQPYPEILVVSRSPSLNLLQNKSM
Sequence of SRSF protein kinase 1 (Homo sapiens) (Q96SB4 whole entry): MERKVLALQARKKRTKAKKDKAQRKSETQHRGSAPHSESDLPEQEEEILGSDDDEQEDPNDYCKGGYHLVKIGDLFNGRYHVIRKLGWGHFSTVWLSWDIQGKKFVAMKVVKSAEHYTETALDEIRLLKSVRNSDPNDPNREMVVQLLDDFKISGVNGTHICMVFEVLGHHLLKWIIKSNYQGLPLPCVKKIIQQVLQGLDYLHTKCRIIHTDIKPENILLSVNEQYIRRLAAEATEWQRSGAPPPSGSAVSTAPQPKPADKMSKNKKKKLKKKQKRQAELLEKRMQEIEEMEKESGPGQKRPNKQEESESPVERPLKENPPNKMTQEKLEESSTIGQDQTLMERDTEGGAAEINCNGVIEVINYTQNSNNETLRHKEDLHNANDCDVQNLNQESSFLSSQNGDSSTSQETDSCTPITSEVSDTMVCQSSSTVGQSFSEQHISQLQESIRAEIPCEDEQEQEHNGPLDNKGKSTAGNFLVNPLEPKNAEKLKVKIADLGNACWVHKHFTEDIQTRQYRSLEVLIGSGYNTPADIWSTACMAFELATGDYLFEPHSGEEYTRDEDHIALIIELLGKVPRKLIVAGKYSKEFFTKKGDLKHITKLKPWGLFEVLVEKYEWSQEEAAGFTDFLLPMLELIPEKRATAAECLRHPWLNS
Sequence of Mitogen-activated protein kinase 8 (Homo sapiens) (P45983 whole entry): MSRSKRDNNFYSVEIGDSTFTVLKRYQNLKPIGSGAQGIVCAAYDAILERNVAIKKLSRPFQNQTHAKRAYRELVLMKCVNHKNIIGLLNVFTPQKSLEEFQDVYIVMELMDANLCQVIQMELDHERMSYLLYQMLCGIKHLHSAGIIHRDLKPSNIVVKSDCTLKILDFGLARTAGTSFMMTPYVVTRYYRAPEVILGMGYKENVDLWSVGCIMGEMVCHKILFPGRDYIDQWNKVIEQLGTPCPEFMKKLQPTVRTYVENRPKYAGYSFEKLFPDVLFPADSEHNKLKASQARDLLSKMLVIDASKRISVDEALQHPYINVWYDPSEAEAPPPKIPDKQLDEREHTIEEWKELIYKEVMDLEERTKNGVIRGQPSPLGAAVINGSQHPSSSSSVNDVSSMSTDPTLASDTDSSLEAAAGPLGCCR
Sequence of Serine/threonine-protein kinase STK11 (Homo sapiens) (Q15831 whole entry): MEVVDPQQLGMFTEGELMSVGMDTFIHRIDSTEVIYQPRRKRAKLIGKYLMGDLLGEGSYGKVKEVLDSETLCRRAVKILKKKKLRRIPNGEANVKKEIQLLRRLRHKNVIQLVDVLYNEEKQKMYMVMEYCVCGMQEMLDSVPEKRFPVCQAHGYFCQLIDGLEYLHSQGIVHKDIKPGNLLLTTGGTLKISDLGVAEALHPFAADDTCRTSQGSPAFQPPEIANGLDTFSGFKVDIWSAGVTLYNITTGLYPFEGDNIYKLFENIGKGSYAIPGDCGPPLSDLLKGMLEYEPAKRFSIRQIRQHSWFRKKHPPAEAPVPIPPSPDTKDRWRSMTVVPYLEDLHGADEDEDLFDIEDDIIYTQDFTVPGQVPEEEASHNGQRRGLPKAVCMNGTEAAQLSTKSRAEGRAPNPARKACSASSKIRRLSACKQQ
Sequence of Beta-adrenergic receptor kinase 1 (Homo sapiens) (P25098 whole entry): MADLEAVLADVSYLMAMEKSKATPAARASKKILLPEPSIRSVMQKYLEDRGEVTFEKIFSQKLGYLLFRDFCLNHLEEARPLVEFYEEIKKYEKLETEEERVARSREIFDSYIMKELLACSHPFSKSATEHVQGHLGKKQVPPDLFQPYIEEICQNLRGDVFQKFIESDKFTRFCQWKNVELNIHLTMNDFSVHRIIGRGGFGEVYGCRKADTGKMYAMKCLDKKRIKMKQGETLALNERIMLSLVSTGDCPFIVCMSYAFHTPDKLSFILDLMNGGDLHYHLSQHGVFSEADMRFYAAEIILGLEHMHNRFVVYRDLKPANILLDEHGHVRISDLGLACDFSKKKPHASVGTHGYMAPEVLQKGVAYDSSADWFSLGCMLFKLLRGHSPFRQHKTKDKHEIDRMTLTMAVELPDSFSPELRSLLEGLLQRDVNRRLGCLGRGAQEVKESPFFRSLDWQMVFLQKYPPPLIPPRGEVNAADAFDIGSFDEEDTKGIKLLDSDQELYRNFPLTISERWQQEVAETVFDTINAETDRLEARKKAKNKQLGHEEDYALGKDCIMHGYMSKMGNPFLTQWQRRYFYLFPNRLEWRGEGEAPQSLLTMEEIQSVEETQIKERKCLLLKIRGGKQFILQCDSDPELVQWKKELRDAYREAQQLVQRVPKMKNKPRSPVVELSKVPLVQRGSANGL

Usually inhibition stands for the drop in the measured response relative to a control, in per cent. One may read the IC50 as the concentration at which inhibition is half-maximal. Take `Cn1c(CNc2cccc(C(=O)NCc3ccccc3C(F)(F)F)c2)nnc1-c1ccncc1`: the inhibition result in assay [1] and in assay [12] was “inactive” each time. The Activity came out at 82% in [2]; 86% in assay [3]; 91% in assay [4]; 91% in assay [5]; 93% in assay [6]; 93% in assay [7]. In addition, the Activity stood at 95% in assay [8] and 96% in [9]. Besides, the inhibition is 93% in assay [10]; “Dose-Dependent Effect” in assay [13]; more than 90% in [14]; more than 50% in [15]; 59% in [16]. The concentration for half-maximal inhibition (IC50) in assay [11] stood at 290 nM.
